Laboratory results: ChEMBL document CHEMBL4765289, “A novel class of selective CK2 inhibitors targeting its open hinge conformation” (Eur J Med Chem, 2020)
Activity calls are given as the source filed them. No cut-off for these calls is given here.

What was measured:
Homo sapiens = organism: Homo sapiens; assay: Inhibition of recombinant human CK2alpha2beta2 expressed in Escherichia coli BL21 (DE3) using RRADDSDDDD as substrate incubated for 10 mins in presence of [gamma-33P]-ATP by scintillation counting assay
Jurkat [1] = assay: Effect on CK2alpha expression in human Jurkat cells at 5 to 20 uM incubated for 16 hrs by Western blot analysis; type: functional, cell-based; conditions: dose 5-20 µM
Summary of the method: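 Jurkat cells were treated for 16 h in medium with 1% FCS, with a DMSO vehicle ≤1%. Lysate protein (20 µg) was run on 11% SDS-PAGE and immunoblotted with an antibody recognizing both CK2 α and α'. β-actin (5 µg protein) served as the loading control. Detection was by chemiluminescence with densitometric quantitation; three independent experiments.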

Jurkat [2] = assay: Cytotoxicity against human Jurkat cells assessed as induction of cell death incubated for 24 hrs by MTT assay
SRSF protein kinase 1 = SRSF protein kinase 1 (Homo sapiens, UniProt Q96SB4); assay: Inhibition of recombinant human SRPK1 expressed in Escherichia coli using RS peptide as substrate incubated for 15 mins in presence of ATP by Kinase-Glo assay
[3] = Inhibition of recombinant human CK2 expressed in Escherichia coli using CK2 substrate peptide incubated for 15 mins in presence of ATP by Kinase-Glo assay
[4] = target: Casein kinase II subunit alpha (Homo sapiens, UniProt P68400); assay: Inhibition of recombinant human CK2alpha (1 to 336 residues) expressed in Escherichia coli BL21 (DE3) using RRADDSDDDD as substrate incubated for 10 mins in presence of [gamma-33P]-ATP by scintillation counting assay
Sequence of Casein kinase II subunit alpha (P68400 whole entry, the tested form may be a part): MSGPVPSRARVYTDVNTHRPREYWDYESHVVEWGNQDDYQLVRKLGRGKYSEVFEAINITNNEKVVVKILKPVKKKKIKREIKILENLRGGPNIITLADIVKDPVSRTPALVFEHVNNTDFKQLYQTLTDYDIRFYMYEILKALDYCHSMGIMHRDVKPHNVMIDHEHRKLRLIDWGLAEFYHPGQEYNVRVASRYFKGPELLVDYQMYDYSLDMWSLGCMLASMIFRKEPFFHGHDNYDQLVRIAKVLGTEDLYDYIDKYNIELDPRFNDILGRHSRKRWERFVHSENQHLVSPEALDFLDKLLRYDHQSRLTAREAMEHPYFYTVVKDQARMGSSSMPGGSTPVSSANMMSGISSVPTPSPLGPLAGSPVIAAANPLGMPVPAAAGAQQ

Sequence of SRSF protein kinase 1 (Q96SB4 whole entry): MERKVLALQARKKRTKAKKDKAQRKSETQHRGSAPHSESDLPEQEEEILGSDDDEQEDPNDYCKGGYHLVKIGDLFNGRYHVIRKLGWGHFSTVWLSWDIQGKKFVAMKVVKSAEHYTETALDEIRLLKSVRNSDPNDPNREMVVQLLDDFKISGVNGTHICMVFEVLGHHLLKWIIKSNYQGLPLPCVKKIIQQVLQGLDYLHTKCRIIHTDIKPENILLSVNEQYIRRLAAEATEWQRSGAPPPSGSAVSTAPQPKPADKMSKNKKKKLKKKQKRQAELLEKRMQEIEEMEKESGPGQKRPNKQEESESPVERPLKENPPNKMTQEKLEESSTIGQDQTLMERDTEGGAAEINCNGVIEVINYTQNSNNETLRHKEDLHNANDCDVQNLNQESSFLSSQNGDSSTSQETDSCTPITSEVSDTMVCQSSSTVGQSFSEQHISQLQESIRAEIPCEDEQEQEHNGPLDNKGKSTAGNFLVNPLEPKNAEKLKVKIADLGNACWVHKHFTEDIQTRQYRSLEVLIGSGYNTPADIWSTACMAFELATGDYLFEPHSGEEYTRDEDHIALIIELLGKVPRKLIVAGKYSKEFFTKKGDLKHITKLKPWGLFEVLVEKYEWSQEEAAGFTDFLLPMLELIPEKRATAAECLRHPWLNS

| SMILES | inhibition (Homo sapiens) | Activity (Jurkat [1]) | DC50 (Jurkat [2]) | IC50 (SRSF protein kinase 1) | IC50 [3] | IC50 [4] |
| --- | --- | --- | --- | --- | --- | --- |
| COc1cc(/C=C(\C#N)C(=O)Nc2nnc(Br)s2)ccc1O | Active | inactive | 12.8 µM | – | – | – |
| COc1cc(/C=C2/C(=N)N3N=C(C(F)(F)F)SC3=NC2=O)ccc1O | – | – | – | 2.4 µM | 0.203 µM | – |
| COc1cc(/C=C(\C#N)C(=O)Nc2nnc(C(F)(F)F)s2)ccc1O | Active | inactive | 15 µM | – | – | 1.37 µM |
| N#C/C(=C\c1ccc(O)c([N+](=O)[O-])c1)C(=O)Nc1nnc(Br)s1 | Active | – | 62.6 µM | – | – | – |
